Assay results taken from article PMC3561458 (Investigational new drugs, 2011).
Marks after values point to notes of the source that are not given here.

Key:
[1] = system: CDK1; details: cited from earlier work
[2] = system: CDK2/Cyclin A complex; details: read-out: IC50, CDK2/Cyclin A complex; cited from earlier work
[3] = system: animals; details: high single or repeated doses; cited from earlier work
[4] = system: advanced/metastatic solid tumors; assay: Antitumor activity; format: in vivo, human
How it was run: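 Adults (≥18 y) with relapsed or refractory solid tumours and no standard therapy, ECOG 0–1, take the test compound as capsules orally once daily for 7 consecutive days in 2-week cycles (S1). Patients stay on study until progression, refusal or unacceptable toxicity. Disease is assessed by RECIST every 8 weeks and at study discontinuation.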

[5] = system: CDK5; details: cited from earlier work
[6] = system: CDK7; details: cited from earlier work
[7] = system: patients with advanced/metastatic solid tumors; assay: Phase I safety: adverse events; format: in vivo, human; details: for dose-limiting toxicities (DLTs): all doses

SMILES: CNC(=O)c1nn(C)c2c1C(C)(C)Cc1cnc(Nc3ccc(N4CCN(C)CC4)cc3)nc1-2 [PHA-848125AC, N,1,4,4-tetramethyl-8-{[4-(4-methylpiperazin-1-yl)phenyl]amino}-4,5-dihydro-1H-pyrazolo [4,3-h]quinazoline-3-carboxamide]
- inhibitory activity towards CDK1 [1]: inhibitory activity
- IC50 [2]: 45 nM
- neurological effects in animals [3]: tremors and increased reactivity to external stimuli
- duration of stabilization ([4]; CRC patient, 150 mg/day, S1): 55.6 weeks
- duration of stabilization ([4]; NSCLC patient, 200 mg/day, S1): 24.6 weeks
- objective response ([4]; S1): No objective response
- patients discontinued for lack of efficacy ([4]; S1 N=22): 81.8%
- patients discontinued for lack of efficacy ([4]; S2 N=15): 86.7%
- duration of stabilization ([4]; carcinoid patient, 180 mg/day, S2): 29.1 weeks
- duration of stabilization ([4]; pancreatic adenocarcinoma patient, 180 mg/day, S2): 39.3 weeks
- inhibitory activity towards CDK5 [5]: inhibitory activity
- inhibitory activity towards CDK7 [6]: inhibitory activity
- ERG findings during treatment ([7]; S1): No abnormal ERG findings
- doses at which DLTs≥Grade 3 were noted ([7]; S1): ≥ 200 mg/day
- Any drug-related adverse event, CTC Grade 1–4: patients ([7]; S1 50 mg/day N=3, all cycles): 3
- Nausea, drug-related, CTC Grade 1–4: patients ([7]; S1 50 mg/day N=3, all cycles): 1
- Any drug-related adverse event, CTC Grade 1–4: patients ([7]; S1 100 mg/day N=6, all cycles): 6
- Any drug-related adverse event, CTC Grade 3–4: patients ([7]; S1 100 mg/day N=6, all cycles): 1
- Decreased Hb, drug-related, CTC Grade 1–4: patients ([7]; S1 100 mg/day N=6, all cycles): 1
- Decreased Hb, drug-related, CTC Grade 3–4: patients ([7]; S1 100 mg/day N=6, all cycles): 1
- Diarrhea, drug-related, CTC Grade 1–4: patients ([7]; S1 100 mg/day N=6, all cycles): 1
- Fatigue, drug-related, CTC Grade 1–4: patients ([7]; S1 100 mg/day N=6, all cycles): 2
- Fatigue, drug-related, CTC Grade 3–4: patients ([7]; S1 100 mg/day N=6, all cycles): 1
- Nausea, drug-related, CTC Grade 1–4: patients ([7]; S1 100 mg/day N=6, all cycles): 3
- Tremor, drug-related, CTC Grade 1–4: patients ([7]; S1 100 mg/day N=6, all cycles): 2
- Vomiting, drug-related, CTC Grade 1–4: patients ([7]; S1 100 mg/day N=6, all cycles): 3
- DLT events ([7]; S1 200 mg/day): Grade 3 ataxia and Grade 2–3 tremors
- Any drug-related adverse event, CTC Grade 1–4: patients ([7]; S1 200 mg/day N=6, all cycles): 6
- Any drug-related adverse event, CTC Grade 3–4: patients ([7]; S1 200 mg/day N=6, all cycles): 5
- Ataxia, drug-related, CTC Grade 1–4: patients ([7]; S1 200 mg/day N=6, all cycles): 3
- Ataxia, drug-related, CTC Grade 3–4: patients ([7]; S1 200 mg/day N=6, all cycles): 3
- Diarrhea, drug-related, CTC Grade 1–4: patients ([7]; S1 200 mg/day N=6, all cycles): 5
- Diarrhea, drug-related, CTC Grade 3–4: patients ([7]; S1 200 mg/day N=6, all cycles): 1
- Dizziness, drug-related, CTC Grade 1–4: patients ([7]; S1 200 mg/day N=6, all cycles): 1
- Fatigue, drug-related, CTC Grade 1–4: patients ([7]; S1 200 mg/day N=6, all cycles): 2
- Increased ALT, drug-related, CTC Grade 1–4: patients ([7]; S1 200 mg/day N=6, all cycles): 1
- Increased ALT, drug-related, CTC Grade 3–4: patients ([7]; S1 200 mg/day N=6, all cycles): 1
- Nausea, drug-related, CTC Grade 1–4: patients ([7]; S1 200 mg/day N=6, all cycles): 4
- Neutropenia, drug-related, CTC Grade 1–4: patients ([7]; S1 200 mg/day N=6, all cycles): 1
- Neutropenia, drug-related, CTC Grade 3–4: patients ([7]; S1 200 mg/day N=6, all cycles): 1
- Syncope, drug-related, CTC Grade 1–4: patients ([7]; S1 200 mg/day N=6, all cycles): 1
- Syncope, drug-related, CTC Grade 3–4: patients ([7]; S1 200 mg/day N=6, all cycles): 1
- Tremor, drug-related, CTC Grade 1–4: patients ([7]; S1 200 mg/day N=6, all cycles): 4
- Tremor, drug-related, CTC Grade 3–4: patients ([7]; S1 200 mg/day N=6, all cycles): 2
- Vomiting, drug-related, CTC Grade 1–4: patients ([7]; S1 200 mg/day N=6, all cycles): 4
- Any drug-related adverse event, CTC Grade 1–4: patients ([7]; S1 300 mg/day N=1, all cycles): 1
- Any drug-related adverse event, CTC Grade 3–4: patients ([7]; S1 300 mg/day N=1, all cycles): 1
- Ataxia, drug-related, CTC Grade 1–4: patients ([7]; S1 300 mg/day N=1, all cycles): 1
- Ataxia, drug-related, CTC Grade 3–4: patients ([7]; S1 300 mg/day N=1, all cycles): 1
- Dehydration, drug-related, CTC Grade 1–4: patients ([7]; S1 300 mg/day N=1, all cycles): 1
- Diarrhea, drug-related, CTC Grade 1–4: patients ([7]; S1 300 mg/day N=1, all cycles): 1
- Dizziness, drug-related, CTC Grade 1–4: patients ([7]; S1 300 mg/day N=1, all cycles): 1
- Fatigue, drug-related, CTC Grade 1–4: patients ([7]; S1 300 mg/day N=1, all cycles): 1
- Nausea, drug-related, CTC Grade 1–4: patients ([7]; S1 300 mg/day N=1, all cycles): 1
- Tremor, drug-related, CTC Grade 1–4: patients ([7]; S1 300 mg/day N=1, all cycles): 1
- Vomiting, drug-related, CTC Grade 1–4: patients ([7]; S1 300 mg/day N=1, all cycles): 1
- dose-limiting toxicities (DLTs) ([7]; S1 (7 days on/7 days off q2wks)): ataxia (Grade 2–4) and tremors (Grade 2–3)
- patients with drug-related eye disorders ([7]; S1, single patient, Grade 1 increased lacrimation): 4.5%
- patients discontinued due to adverse events ([7]; S1 N=22): 13.6%
- ataxia ([7]; S2): not observed
- fundoscopy and ERG abnormalities during treatment ([7]; S2): neither clinically relevant abnormality at fundoscopy nor ERG abnormalities
- Anemia, drug-related, CTC Grade 1–4: patients ([7]; S2 150 mg/day N=5, all cycles): 2
- Any drug-related adverse event, CTC Grade 1–4: patients ([7]; S2 150 mg/day N=5, all cycles): 5
- Any drug-related adverse event, CTC Grade 3–4: patients ([7]; S2 150 mg/day N=5, all cycles): 4
- Diarrhea, drug-related, CTC Grade 1–4: patients ([7]; S2 150 mg/day N=5, all cycles): 3
- Hypokalemia, drug-related, CTC Grade 1–4: patients ([7]; S2 150 mg/day N=5, all cycles): 1
- Hypokalemia, drug-related, CTC Grade 3–4: patients ([7]; S2 150 mg/day N=5, all cycles): 1
- Increased ALT, drug-related, CTC Grade 1–4: patients ([7]; S2 150 mg/day N=5, all cycles): 1
- Increased ALT, drug-related, CTC Grade 3–4: patients ([7]; S2 150 mg/day N=5, all cycles): 1
- Increased Lipase, drug-related, CTC Grade 1–4: patients ([7]; S2 150 mg/day N=5, all cycles): 1
- Increased Lipase, drug-related, CTC Grade 3–4: patients ([7]; S2 150 mg/day N=5, all cycles): 1
- Nausea, drug-related, CTC Grade 1–4: patients ([7]; S2 150 mg/day N=5, all cycles): 3
- Neutropenia, drug-related, CTC Grade 1–4: patients ([7]; S2 150 mg/day N=5, all cycles): 1
- Tremor, drug-related, CTC Grade 1–4: patients ([7]; S2 150 mg/day N=5, all cycles): 3
- Vomiting, drug-related, CTC Grade 1–4: patients ([7]; S2 150 mg/day N=5, all cycles): 2
- Vomiting, drug-related, CTC Grade 3–4: patients ([7]; S2 150 mg/day N=5, all cycles): 1
- Anemia, drug-related, CTC Grade 1–4: patients ([7]; S2 200 mg/day N=4, all cycles): 2
- Any drug-related adverse event, CTC Grade 1–4: patients ([7]; S2 200 mg/day N=4, all cycles): 4
- Any drug-related adverse event, CTC Grade 3–4: patients ([7]; S2 200 mg/day N=4, all cycles): 2
- Dehydration, drug-related, CTC Grade 1–4: patients ([7]; S2 200 mg/day N=4, all cycles): 1
- Diarrhea, drug-related, CTC Grade 1–4: patients ([7]; S2 200 mg/day N=4, all cycles): 3
- Diarrhea, drug-related, CTC Grade 3–4: patients ([7]; S2 200 mg/day N=4, all cycles): 1
- Dizziness, drug-related, CTC Grade 1–4: patients ([7]; S2 200 mg/day N=4, all cycles): 2
- Fatigue, drug-related, CTC Grade 1–4: patients ([7]; S2 200 mg/day N=4, all cycles): 3
- Nausea, drug-related, CTC Grade 1–4: patients ([7]; S2 200 mg/day N=4, all cycles): 1
- Neutropenia, drug-related, CTC Grade 1–4: patients ([7]; S2 200 mg/day N=4, all cycles): 1
- Tremor, drug-related, CTC Grade 1–4: patients ([7]; S2 200 mg/day N=4, all cycles): 2
- Tremor, drug-related, CTC Grade 3–4: patients ([7]; S2 200 mg/day N=4, all cycles): 1
- Vomiting, drug-related, CTC Grade 1–4: patients ([7]; S2 200 mg/day N=4, all cycles): 1
- dose-limiting toxicities (DLTs) ([7]; S2 (4 days on/3 days off × 3wks q4wks)): tremors (Grade 2–3), elevated lipase (Grade 3), increased creatinine (Grade 2), and nausea and vomiting (Grade 3)
- patients discontinued due to adverse events ([7]; S2 N=15): 13.3 ^a %
- blood chemistry and hematology abnormalities ([7]; any schedule, except lymphocytopenia): No significant blood chemistry and hematology abnormalities
- doses at which tremors and ataxia were dose-limiting ([7]; both schedules): > 150 mg/day
- lymphocytopenia occurrence ([7]; both schedules): half of cases
- on study deaths ([7]; both schedules): No on study deaths
- effects on coagulation, blood pressure, ECGs ([7]; in vivo): did not cause significant effects
- recommended phase II dose (RP2D) ([7]; oral, both schedules (S1 and S2)): 150 mg/day
